This note sets out measurements from ChEMBL document CHEMBL4145692, “Discovery of a Locally and Orally Active CXCL12 Neutraligand (LIT-927) with Anti-inflammatory Effect in a Murine Model of Allergic Airway Hypereosinophilia” (J Med Chem, 2018).

Values after ≈ are worked out from the molar mass of the structure shown.

Data set [1] in a line: Kinetic solubility in pH 7.4 HEPES-BSA buffer at 5 uM incubated for 24 hrs at 20 degC by HPLC method. The class given is physicochemical. The following applies: read-out: Kinetic_solubility. In short, it runs like this: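 Compound added from 10 mM DMSO stock to 5 μM in pH 7.4 HEPES-BSA buffer (1 g/L BSA), shaken 24 h at 20 °C. After centrifugation, supernatant concentration measured by HPLC against 5 and 10 μM standards.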

Data set [2] concerns the target T1, Stromal cell-derived factor 1 (Homo sapiens, UniProt P48061). Kind of data set: Binding affinity to Texas Red-labelled CXCL12 (unknown origin) assessed as inhibition of CXCL12-Texas Red binding to EGFP-labeled human CXCR4 expressed in HEK293 cell membranes at 5 uM pre-incubated for 1 hr by FRET-based binding assay. In short, it runs like this:
(§1)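 HEK-293 cells stably expressing human EGFP-CXCR4, 10⁶ cells/ml in HEPES buffer pH 7.4 with 0.1% BSA, 21 °C. CXCL12-Texas Red (100 nM) was preincubated 1 h at room temperature with compound or DMSO, then added at t=150 s. FRET read as loss of EGFP emission at 510 nm (excitation 470 nm) up to equilibrium. Ki from dose-response curves.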

The target in data set [3] is T1, Stromal cell-derived factor 1. Kind of data set: Binding affinity to Texas Red-labelled CXCL12 (unknown origin) assessed as inhibition of CXCL12-Texas Red binding to EGFP-labeled human CXCR4 expressed in HEK293 cell membranes at 1 uM pre-incubated for 1 hr by FRET-based binding assay. A digest of the protocol:
as §1

Data set [4] deals with Mus musculus. Kind of data set: Toxicity in Balb/c mouse model of hypereosinophilia assessed as reduction in body weight at 12.6 umol/kg, ip dosed daily 2 hrs before allergen challenge for 3 days and measured 24 hrs after last dose. The class given is organism-based. The following applies: in vivo. Further details: scale not given: the % may be the effect or the level left. A digest of the protocol: (§2)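 Same OVA model with i.p. dosing 2 h before each of the three challenges: neutraligands 350 μmol/kg in PBS/CMC 1%, AMD3100 12.6 μmol/kg, dexamethasone 2.5 μmol/kg. Body and spleen weight loss recorded 24 h after three daily administrations; n=6/group.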

Data set [5] has as its system Mus musculus. Kind of data set: Toxicity in Balb/c mouse model of hypereosinophilia assessed as reduction in spleen weight at 12.6 umol/kg, ip dosed daily 2 hrs before allergen challenge for 3 days and measured 24 hrs after last dose. Further details: scale not given: the % may be the effect or the level left. The following applies: in vivo. The class given is organism-based. A digest of the protocol:
as §2

For data set [6], the species on record is Mus musculus. Kind of data set: animal or person. The following applies: Balb/c, ip, read-out: INH.
The target of data set [7] is T1, Stromal cell-derived factor 1. The data set is described as follows: Binding affinity to Texas Red-labelled CXCL12 (unknown origin) assessed as inhibition of CXCL12-Texas Red binding to EGFP-labeled human CXCR4 expressed in HEK293 cell membranes at 3 uM pre-incubated for 1 hr by FRET-based binding assay. A digest of the protocol: as §1
For data set [8] the target is unchanged. The data set is described as follows: Binding affinity to Texas Red-labelled CXCL12 (unknown origin) assessed as inhibition of CXCL12-Texas Red binding to EGFP-labeled human CXCR4 expressed in HEK293 cell membranes at 30 uM pre-incubated for 1 hr by FRET-based binding assay. A digest of the protocol: as §1
Data set [9] relates to Mus musculus. Kind of data set: Anti-inflammatory activity in Balb/c mouse model of hypereosinophilia assessed as inhibition of eosinophil infiltration at 2.5 umol/kg, ip dosed 2 hrs before allergen challenge. The class given is functional. A digest of the protocol: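 Balb/c mice sensitized with OVA/alum i.p. and challenged intranasally with OVA on 3 consecutive days. Compounds given i.p. 2 h before each challenge: neutraligands 350 μmol/kg in PBS/CMC 1%, AMD3100 12.6 μmol/kg, dexamethasone 2.5 μmol/kg. BAL 24 h after the last challenge; absolute eosinophil counts; mean ± SEM, n=6/group.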

Data set [10] deals with Mus musculus. The data set is described as follows: Toxicity in Balb/c mouse model of hypereosinophilia assessed as reduction in body weight at 2.5 umol/kg, ip dosed daily 2 hrs before allergen challenge for 3 days and measured 24 hrs after last dose. It is filed as organism-based. Further details: scale not given: the % may be the effect or the level left. The conditions noted are these: in vivo. In short, it runs like this:
as §2

Data set [11] relates to Mus musculus. The data set is described as follows: Toxicity in Balb/c mouse model of hypereosinophilia assessed as reduction in spleen weight at 2.5 umol/kg, ip dosed daily 2 hrs before allergen challenge for 3 days and measured 24 hrs after last dose. The class given is organism-based. Further details: scale not given: the % may be the effect or the level left. The following applies: in vivo. A digest of the protocol: as §2

T1 sequence (P48061 whole entry): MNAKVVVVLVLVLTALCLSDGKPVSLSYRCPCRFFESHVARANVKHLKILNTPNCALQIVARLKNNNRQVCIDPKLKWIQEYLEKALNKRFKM

For the compound `CCOc1cc(/C=C/C(=O)c2ccc(Cl)cc2)ccc1O`, the solubility kinetic at 24 h, 5 µM in [1] turned out to be 4.72 µM (≈ 1.43 µg/mL). Besides, in data set [2], the inhibition worked out at 52%.

With `O=C(/C=C/c1ccccc1)c1ccc(Cl)cc1`, the solubility kinetic at 24 h, 5 µM in data set [1] amounted to 1.17 µM (≈ 0.284 µg/mL). In addition, the inhibition in data set [3] came to 18%.

Consider `c1cc(CN2CCCNCCNCCCNCC2)ccc1CN1CCCNCCNCCCNCC1` [PLERIXAFOR], for which the Activity with Mus musculus [4] stood at 7.8%; in the data set with Mus musculus [5], 9.8%. Moreover, the inhibition in vivo at 12.6 µmol/kg in the data set filed under Mus musculus [6] came out at 33%.

With `O=C(/C=C/c1ccc2c(c1)OCO2)c1ccc(Cl)cc1`, in [1], the solubility kinetic at 24 h, 5 µM came out at 2.31 µM (≈ 0.662 µg/mL). Further, the inhibition in [7] came to 25%.

Take `COc1cc(/C=C/C(=O)c2ccc3ccccc3c2)ccc1O`: in data set [8], the inhibition was determined as 5%. Moreover, the solubility kinetic at 24 h, 5 µM in [1] was 0.95 µM (≈ 0.289 µg/mL).

Regarding `C[C@@H]1C[C@H]2[C@@H]3CCC4=CC(=O)C=C[C@]4(C)[C@@]3(F)[C@@H](O)C[C@]2(C)[C@@]1(O)C(=O)CO` [DEXAMETHASONE], the inhibition in vivo at 2.5 µmol/kg with Mus musculus [9] came to 59%. Besides, the Activity came to 10.1% in the data set on Mus musculus [10] and 43% in the data set on Mus musculus [11].

Consider `COc1cc(-c2cc(-c3ccc(Cl)cc3)ncn2)ccc1O`, for which the solubility kinetic at 24 h, 5 µM in data set [1] turned out to be 4.29 µM (≈ 1.34 µg/mL). In data set [2], the inhibition came to 30%.

Broadly, the inhibition is the share of the control response that was lost under treatment.
